The record followed here is ChEMBL document CHEMBL1123566, “Synthesis and cardiac electrophysiological activity of 2- and 3-[(substituted phenyl)alkyl]quinuclidines. Structure-activity relationships” (1987).

Several values for one entry are separate records, joined by “and”; a condition that tells them apart may be missing. Identical values can stand only once.

The species entered for test [1] is Canis familiaris. Briefly: In vitro electrophysiological evaluation in canine cardiac Purkinje fibres reported as % change for action potential duration at 10 uM at 1-100 uM concentration range. The class given is functional, Canis lupus familiaris, Purkinje fiber. In short, it runs like this:
(§1)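 Canine cardiac Purkinje fibres, intracellular microelectrode recording, paced at a basic cycle length of 1 s. APD95 and Vmax read simultaneously. Compound: 10 mM stock in deionized water, diluted into Tyrode's solution, tested over the stated concentration range. Each fibre used once as its own control. Result is % change from control, given at 10 µM or as the maximum with its concentration. M = <10% decrease or an increase in Vmax.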

For test [2], the species on record is Canis familiaris. The test can be described thus: In vitro electrophysiological evaluation in canine cardiac ventricular muscle reported as maximum % change for conduction time(CT) at 0.1-100 uM concentration range; concentration at which it occurred is 100 uM. The class given is functional, Canis lupus familiaris, Muscle tissue. The gist of the method:
(§2)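 Canine right ventricle and papillary muscle strips in oxygenated Tyrode's solution, fitted with stimulating and recording electrodes. The extra-stimulus conduction-interval method was adapted for in vitro use. FRP and CT were read from a conduction-interval curve before and after various compound concentrations, and expressed as percent change from control. Compounds were taken from 10 mM deionized-water stock into Tyrode's. Each strip was used once as its own control.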

Test [3] is filed under the species Canis familiaris. The test can be described thus: In vitro electrophysiological evaluation in canine cardiac ventricular muscle reported as % change for conduction time(CT) at 10 uM at 1-100 uM concentration range; Minimal (<10% decrease or increase in CT). The class given is functional, Canis lupus familiaris, Muscle tissue.
The species named for test [4] is Canis familiaris. The test can be described thus: In vitro electrophysiological activity in canine cardiac occurred is 100 uM. The class given is functional, Canis lupus familiaris, Heart.
The species entered for test [5] is Canis familiaris. Briefly: In vitro electrophysiological evaluation in canine cardiac Purkinje fibres reported as % change for action potential duration at a concentration of 10 uM. Format: functional, Canis lupus familiaris, Purkinje fiber. The gist of the method: as §1
For test [6], the species on record is Canis familiaris. Briefly: In vitro electrophysiological evaluation in canine cardiac ventricular muscle reported as % change for conduction time(CT) at 10 uM at 0.1-100 uM concentration range; Minimal (<10% decrease or increase in CT). Format: functional, Canis lupus familiaris, Muscle tissue.
For test [7], the species on record is Canis familiaris. Briefly: In vitro electrophysiological evaluation in canine cardiac ventricular muscle reported as maximum % change for conduction time(CT) at 0.1-100 uM concentration range; Minimal (<10% decrease or increase in CT). The class given is functional, Canis lupus familiaris, Muscle tissue. In short, it runs like this:
as §2

Test [8] is filed under the species Canis familiaris. The test can be described thus: In vitro electrophysiological evaluation in canine cardiac ventricular muscle reported as % change for the functional refractory period (FRP) at 10 uM at concentration range of 0.1-100 uM. More on the design: species or system Canis lupus familiaris, Muscle tissue. In short, it runs like this:
as §2

Test [9] is filed under the species Canis familiaris. The test can be described thus: In vitro electrophysiological evaluation in canine cardiac ventricular muscle reported as % change for the functional refractory period (FRP) at 10 uM at concentration range of 1-100 uM. More on the design: species or system Canis lupus familiaris, Muscle tissue. The gist of the method: as §2
The species named for test [10] is Canis familiaris. Briefly: In vitro electrophysiological evaluation in canine cardiac Purkinje fibres reported as percent change Vmax at 10 uM at concentration range of 1-100 uM. The class given is functional. The settings on record: Canis lupus familiaris, Purkinje fiber. The gist of the method: as §1
Test [11] is filed under the species Canis familiaris. Briefly: In vitro electrophysiological evaluation in canine cardiac occurred is 100 uM. Format: functional. The settings on record: Canis lupus familiaris; Heart.
The species named for test [12] is Canis familiaris. The test can be described thus: In vitro electrophysiological evaluation in canine cardiac ventricular muscle reported as maximum % change for functional refractory period (FRP) at 0.1-100 uM concentration range; concentration at which it occurred is 100 uM. More on the design: species or system Canis lupus familiaris, Muscle tissue. The gist of the method: as §2

For test [13], the species on record is Canis familiaris. The test can be described thus: In vitro electrophysiological evaluation in canine cardiac ventricular muscle reported as maximum % change for conduction time(CT) at 1-100 uM concentration range; concentration at which it occurred is 100 uM. The class given is functional, Canis lupus familiaris, Muscle tissue. In short, it runs like this:
as §2

For test [14], the species on record is Canis familiaris. Briefly: In vitro electrophysiological evaluation in canine cardiac ventricular muscle reported as maximum % change for functional refractory period (FRP) at 1-100 uM concentration range; concentration at which it occurred is 100 uM. Set-up: species or system Canis lupus familiaris, Muscle tissue. In short, it runs like this:
as §2

For test [15], the species on record is Canis familiaris. Briefly: In vitro electrophysiological activity in canine cardiac occurred is 10 uM. The class given is functional, Canis lupus familiaris, Heart.

Take `CCOC(=O)C(CC1C(=O)C2CCN1CC2)C(=O)c1ccc(Cl)c(NS(C)(=O)=O)c1.Cl` (stereo not given): the APD95 in the test filed under Canis familiaris [1] is -4%; in the test filed under Canis familiaris [4], -16%; in the test filed under Canis familiaris [5] it was 9%; in the test filed under Canis familiaris [15], 9%. Further, the CT was 12% in the test filed under Canis familiaris [2]; <10% in the test filed under Canis familiaris [3]; <10% in the test filed under Canis familiaris [6]; <10% in the test listed under Canis familiaris [7]; 14% in the test filed under Canis familiaris [13]. Also, the FRP in the test listed under Canis familiaris [8] is 5% and -7% and 6%; in the test filed under Canis familiaris [9] it was 10%; in the test listed under Canis familiaris [12], 12% and 5% and 14%; in the test filed under Canis familiaris [14], 15%. Further, the Vmax is -11% and -10% in the test listed under Canis familiaris [10]; -19% and -21% in the test filed under Canis familiaris [11].
